# What was measured:
# Assay type in all cases: functional
# [1] = test system: Candida parapsilosis; assay: Antifungal activity against Candida parapsilosis ATCC 90018 assessed as reduction in fungal cell growth incubated for 24 hrs by MTT based broth double dilution method; conditions: Lodderomyces parapsilosis, ATCC 90018, 24 h
# How it was run: (§1)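 Broth double-dilution in Casitone broth. Starter cultures were grown 24 or 48 h at 37 °C, 5% CO₂, diluted 1:100, and added to serial two-fold dilutions at 64 to 0.007 µg/mL. Final inoculum was 5 x 10^4 to 5 x 10^5 CFU/mL; DMSO was 0.0012–1.3%. Plates were incubated at 37 °C, 5% CO₂, then MTT was added for 2 h. MIC followed CLSI M27-A3. Triplicates, two independent experiments.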
# [2] = test system: Candida albicans; assay: Antifungal activity against Candida albicans P-87 assessed as reduction in fungal cell growth incubated for 24 hrs by MTT based broth double dilution method; conditions: P-87, 24 h; how it was run: as §1
# [3] = test system: Meyerozyma guilliermondii; assay: Antifungal activity against Candida guilliermondii T-47 assessed as reduction in fungal cell growth incubated for 24 hrs by MTT based broth double dilution method; conditions: T-47, 24 h; how it was run: as §1
# [4] = test system: Candida albicans; assay: Antifungal activity against Candida albicans SN152 assessed as reduction in fungal cell growth incubated for 24 hrs by MTT based broth double dilution method; conditions: SN152, 24 h; how it was run: as §1
# [5] = test system: Candida dubliniensis; assay: Antifungal activity against Candida dubliniensis T-99 assessed as reduction in fungal cell growth incubated for 24 hrs by MTT based broth double dilution method; conditions: T-99, 24 h; how it was run: as §1
# [6] = test system: Candida albicans; assay: Antifungal activity against Candida albicans ATCC 90028 assessed as reduction in fungal cell growth incubated for 24 hrs by MTT based broth double dilution method; conditions: ATCC 90028, 24 h; how it was run: as §1
# [7] = test system: Candida parapsilosis; assay: Antifungal activity against Candida parapsilosis ATCC 22019 assessed as reduction in fungal cell growth incubated for 24 hrs by MTT based broth double dilution method; conditions: Lodderomyces parapsilosis, ATCC 22019, 24 h; how it was run: as §1
# [8] = test system: Nakaseomyces glabratus; assay: Antifungal activity against Candida glabrata 192 assessed as reduction in fungal cell growth incubated for 24 hrs by MTT based broth double dilution method; conditions: Nakaseomyces glabratus, 192, 24 h; how it was run: as §1
# [9] = test system: Nakaseomyces glabratus; assay: Antifungal activity against Candida glabrata ATCC 2001 assessed as reduction in fungal cell growth incubated for 24 hrs by MTT based broth double dilution method; conditions: ATCC 2001, 24 h; how it was run: as §1
# [10] = test system: Nakaseomyces glabratus; assay: Antifungal activity against Candida glabrata ATCC 66032 assessed as reduction in fungal cell growth incubated for 24 hrs by MTT based broth double dilution method; conditions: ATCC 66032, 24 h; how it was run: as §1
# [11] = test system: Candida albicans; assay: Antifungal activity against Candida albicans ATCC 90028 assessed as reduction in fungal cell growth incubated for 48 hrs by MTT based broth double dilution method; conditions: ATCC 90028, 48 h; how it was run: as §1
# [12] = test system: Candida albicans; assay: Antifungal activity against Candida albicans SN152 assessed as reduction in fungal cell growth incubated for 48 hrs by MTT based broth double dilution method; conditions: SN152, 48 h; how it was run: as §1
# [13] = test system: Nakaseomyces glabratus; assay: Antifungal activity against Candida glabrata ATCC 66032 assessed as reduction in fungal cell growth incubated for 48 hrs by MTT based broth double dilution method; conditions: ATCC 66032, 48 h; how it was run: as §1
# [14] = test system: Nakaseomyces glabratus; assay: Antifungal activity against Candida glabrata 192 assessed as reduction in fungal cell growth incubated for 48 hrs by MTT based broth double dilution method; conditions: Nakaseomyces glabratus, 192, 48 h; how it was run: as §1
MIC [1] [µg/mL],MIC [2] [µg/mL],MIC [3] [µg/mL],MIC [4] [µg/mL],MIC [5] [µg/mL],MIC [6] [µg/mL],MIC [7] [µg/mL],MIC [8] [µg/mL],MIC [9] [µg/mL],MIC [10] [µg/mL],Structure (SMILES),MIC [11] [µg/mL],MIC [12] [µg/mL],MIC [13] [µg/mL],MIC [14] [µg/mL]
0.25,0.125,1,0.5,4,0.25,2,4,8,32,COc1ccc2cc(C(=O)NCC(O)(Cn3cncn3)c3ccc(F)cc3F)c(=O)oc2c1 (racemic),,,,
0.25,0.125,1,0.25,0.5,0.25,2,1,4,1,O=C(NCC(O)(Cn1cncn1)c1ccc(F)cc1F)c1cc2ccccc2oc1=O (racemic),,,,

Structure (SMILES),MIC [1] [µg/mL],MIC [2] [µg/mL],MIC [3] [µg/mL],MIC [4] [µg/mL],MIC [5] [µg/mL],MIC [6] [µg/mL],MIC [7] [µg/mL],MIC [8] [µg/mL],MIC [9] [µg/mL],MIC [10] [µg/mL],MIC [11] [µg/mL],MIC [12] [µg/mL],MIC [13] [µg/mL],MIC [14] [µg/mL]
CCC(C)n1ncn(-c2ccc(N3CCN(c4ccc(OCC5COC(Cn6cncn6)(c6ccc(Cl)cc6Cl)O5)cc4)CC3)cc2)c1=O (racemic) [ITRACONAZOLE],0.007,0.007,0.03,0.007,0.06,0.007,0.03,0.125,1,1,0.007,0.007,> 64,0.125
